The source of these data is publication PMC3502072 (Molecular cancer therapeutics, 2012).

“Also recorded” adds a separate entry of the source. A value given as a limit tells only on which side of the number the result lay.

The test system of data set [1] is MM cells (RPMI-8226, NCI-H929, U266B1, MM.1S). Kind of data set: CellTiter-Glo cell viability, multiple myeloma cell lines. In kind it is cell-based, human. The settings on record: 24 h; for Concentrations that significantly reduced MM cell viability: RPMI-8226 cells. On the technique in general: In ATP-based viability assays light output follows the ATP content of the culture.

Data set [2] is described as follows: Pilot toxicity study, body condition scoring. Format: in vivo, mice. The method in brief:
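Pilot tolerability study in a small cohort of mice. Doses were chosen from a range based on NCI DTP toxicity data. A single dose was given, and toxicity was assessed qualitatively by body condition scoring.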

For data set [3], the system named is NCI-H929 subcutaneous xenografted tumors. Kind of data set: MM subcutaneous plasmacytoma model. The note with it: for Tumor growth delay relative to vehicle-treated controls: 5 mg/kg. Format: in vivo, hairless SCID mice.
Data set [4] deals with H460, A172, HT29, HepG2, hFOB and MRC-5 cells. In kind it is cell-based, human. The settings on record: 500 nM, 16 hours.
Another data set concerns RPMI-8226 cells. Nature of the data set: Apoptosis, cleaved caspase-3 flow cytometry in MM cells. In kind it is cell-based, human. The note with it: 16 hours. Background: Flow cytometry measures light scatter and fluorescence of single cells or particles in a stream.
In data set [5] the test system is human cell lines derived from multiple tumor types. Nature of the data set: CellTiter-Glo cell viability, panel of tumor cell lines. In kind it is cell-based.
In data set [6] the test system is PKC. The note with it: cited from earlier work.
For data set [7], the system named is primary CD138-positive plasma cells from MM patient bone marrow biopsies. Nature of the data set: Cell viability of primary MM patient plasma cells. In kind it is cell-based, human. The note with it: 24 h; cells from 2 patients. A digest of the protocol:
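Bone marrow aspirates from MM patients were separated on Ficoll-Paque. CD138+ plasma cells were isolated with magnetic anti-CD138 beads, and purity was checked by FACS. Cells were cultured in RPMI 1640 with 10% FBS and gentamycin at 37°C and 5% CO2, then treated with the test compound at a range of concentrations for 24 h. Viability was read by CellTiter-Glo luminescence; mean ± S.E (n=3).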

Data set [8] has as its target CDK9 (Homo sapiens, UniProt P50750). The settings on record: cited from earlier work.
The subject of data set [9] is PKC. Nature of the data set: Phorbol ester-induced PKC and ERK phosphorylation in MM cells. Format: cell-based, human. The note with it: MM cells stimulated with phorbol-12-myristate-13-acetate.
The target in another data set is CDK4/cyclin D1 (Homo sapiens, UniProt P11802). Nature of the data set: HotSpot in vitro kinase assay CDK4/cyclin D1. In kind it is biochemical. The settings on record: read-out: IC50 CDK4/cyclin D1.
Chain of CDK4/cyclin D1 (P11802 whole entry): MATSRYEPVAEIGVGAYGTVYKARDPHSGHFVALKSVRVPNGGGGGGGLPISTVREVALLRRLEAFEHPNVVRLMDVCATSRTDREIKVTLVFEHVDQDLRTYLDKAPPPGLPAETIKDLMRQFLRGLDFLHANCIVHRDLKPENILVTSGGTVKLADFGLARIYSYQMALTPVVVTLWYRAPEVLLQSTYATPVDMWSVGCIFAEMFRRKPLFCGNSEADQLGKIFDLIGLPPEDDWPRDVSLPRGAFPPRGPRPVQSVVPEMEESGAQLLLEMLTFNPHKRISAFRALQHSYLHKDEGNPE
Chain of CDK4/cyclin D1 (P24385 whole entry partner): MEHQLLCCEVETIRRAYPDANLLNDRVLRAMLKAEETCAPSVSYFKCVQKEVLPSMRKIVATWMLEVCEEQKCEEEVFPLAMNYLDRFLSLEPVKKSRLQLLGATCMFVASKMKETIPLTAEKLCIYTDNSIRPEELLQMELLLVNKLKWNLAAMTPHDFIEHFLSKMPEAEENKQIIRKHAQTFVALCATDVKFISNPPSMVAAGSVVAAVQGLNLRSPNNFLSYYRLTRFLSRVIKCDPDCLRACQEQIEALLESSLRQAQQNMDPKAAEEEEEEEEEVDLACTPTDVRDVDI
In another data set the test system is CDK7. Nature of the data set: RNA polymerase II Ser5 phosphorylation. In kind it is cell-based, human. The settings on record: NCI-H929 cells, 2 hours.
For a further data set, the target named is CDK1/cyclin B (Homo sapiens, UniProt P06493). Nature of the data set: HotSpot in vitro kinase assay CDK1/cyclin B. The note with it: read-out: IC50 CDK1/cyclin B. In kind it is biochemical.
Chain of CDK1/cyclin B (P06493 whole entry): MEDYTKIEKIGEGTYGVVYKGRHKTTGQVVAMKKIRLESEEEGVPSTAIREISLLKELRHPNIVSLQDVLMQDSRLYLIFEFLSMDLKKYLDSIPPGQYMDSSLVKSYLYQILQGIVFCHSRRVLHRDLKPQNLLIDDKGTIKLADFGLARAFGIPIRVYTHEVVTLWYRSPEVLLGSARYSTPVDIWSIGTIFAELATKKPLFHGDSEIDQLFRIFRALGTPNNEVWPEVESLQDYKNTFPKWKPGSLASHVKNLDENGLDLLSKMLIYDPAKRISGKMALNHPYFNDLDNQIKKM
Chain of CDK1/cyclin B (P14635 whole entry partner): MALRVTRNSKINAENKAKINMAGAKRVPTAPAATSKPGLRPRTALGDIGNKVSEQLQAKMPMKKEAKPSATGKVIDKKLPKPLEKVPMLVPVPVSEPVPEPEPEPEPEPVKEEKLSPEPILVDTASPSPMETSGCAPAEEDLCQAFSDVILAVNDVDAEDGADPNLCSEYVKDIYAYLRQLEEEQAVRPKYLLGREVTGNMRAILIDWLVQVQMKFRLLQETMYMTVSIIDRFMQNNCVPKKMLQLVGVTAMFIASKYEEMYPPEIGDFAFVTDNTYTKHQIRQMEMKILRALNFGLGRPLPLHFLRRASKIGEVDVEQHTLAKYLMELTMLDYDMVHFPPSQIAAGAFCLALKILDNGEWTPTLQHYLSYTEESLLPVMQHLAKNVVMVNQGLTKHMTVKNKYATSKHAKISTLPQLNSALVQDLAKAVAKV
The target of another data set is CDK9/cyclin T1 (Homo sapiens, UniProt P50750). The note with it: read-out: IC50 CDK9/cyclin T1 kinase activity.
Chain of CDK9/cyclin T1 (P50750 whole entry): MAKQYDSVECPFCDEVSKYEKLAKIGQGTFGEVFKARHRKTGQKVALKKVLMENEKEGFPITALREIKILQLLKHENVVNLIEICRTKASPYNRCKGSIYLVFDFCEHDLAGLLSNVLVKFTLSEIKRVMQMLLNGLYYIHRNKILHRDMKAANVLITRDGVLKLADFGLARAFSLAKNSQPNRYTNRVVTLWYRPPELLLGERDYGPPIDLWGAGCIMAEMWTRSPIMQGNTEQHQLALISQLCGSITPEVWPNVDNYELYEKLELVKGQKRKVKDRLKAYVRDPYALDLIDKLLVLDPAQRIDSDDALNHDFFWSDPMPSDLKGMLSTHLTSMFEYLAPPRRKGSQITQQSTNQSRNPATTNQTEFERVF
Chain of CDK9/cyclin T1 (O60563 whole entry partner): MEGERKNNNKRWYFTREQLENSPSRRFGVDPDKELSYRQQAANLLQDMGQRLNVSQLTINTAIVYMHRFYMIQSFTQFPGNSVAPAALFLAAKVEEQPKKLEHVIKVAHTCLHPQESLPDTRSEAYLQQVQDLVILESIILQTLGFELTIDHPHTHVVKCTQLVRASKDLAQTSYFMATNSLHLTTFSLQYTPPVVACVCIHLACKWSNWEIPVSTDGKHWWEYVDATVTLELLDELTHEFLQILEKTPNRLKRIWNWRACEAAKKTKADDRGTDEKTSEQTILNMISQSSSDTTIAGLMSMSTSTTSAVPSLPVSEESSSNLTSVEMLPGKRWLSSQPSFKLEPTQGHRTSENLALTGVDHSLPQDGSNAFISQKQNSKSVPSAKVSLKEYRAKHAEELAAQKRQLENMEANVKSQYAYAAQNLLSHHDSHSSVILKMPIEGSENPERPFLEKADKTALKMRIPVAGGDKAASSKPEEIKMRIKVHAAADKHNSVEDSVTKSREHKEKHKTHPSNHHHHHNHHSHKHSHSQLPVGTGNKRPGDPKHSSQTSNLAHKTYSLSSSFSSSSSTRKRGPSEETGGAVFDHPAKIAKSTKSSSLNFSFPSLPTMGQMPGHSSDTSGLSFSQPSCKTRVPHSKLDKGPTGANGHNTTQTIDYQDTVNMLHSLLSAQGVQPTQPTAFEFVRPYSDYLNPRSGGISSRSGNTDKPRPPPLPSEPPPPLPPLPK
The next data set concerns RPMI-8226/NIH-3T3 tumors. Kind of data set: RPMI-8226-GFP/NIH-3T3 co-injection xenograft model.
In data set [10] the test system is CDK9. Kind of data set: CDK9 signaling, Western blots in MM cells. In kind it is cell-based, human. The note with it: NCI-H929 cells, 2 hours. On the technique in general: Immunoblotting shows a protein as a band on a membrane.
Data set [11] can be described thus: Serum biochemistry and complete blood count in immunocompetent mice. The note with it: C57BL/6 mice. Format: in vivo.
The test system of data set [12] is NCI-H929 and CD138+ MM patient bone marrow cells. Nature of the data set: Cell viability, SLM6 with bortezomib. In kind it is cell-based, human. The settings on record: single agents.
The subject of data set [13] is cyclin D1, c-Maf, c-Myc, L-Myc. Kind of data set: Expression of MM oncogenes, Western blot and RT-PCR. Format: cell-based, human. The settings on record: 250 nM.
Another data set addresses CDK9/cyclin K (Homo sapiens, UniProt P50750). The settings on record: read-out: IC50 CDK9/cyclin K kinase activity.
The target in a further data set is CDK2/cyclin A (Homo sapiens, UniProt P24941). The settings on record: read-out: IC50 CDK2/cyclin A.
In another data set the target is CDK7/cyclin H (Homo sapiens, UniProt P50613). Kind of data set: HotSpot in vitro kinase assay CDK7/cyclin H. In kind it is biochemical. The note with it: read-out: IC50 CDK7/cyclin H.
Chain of CDK7/cyclin H (P50613 whole entry): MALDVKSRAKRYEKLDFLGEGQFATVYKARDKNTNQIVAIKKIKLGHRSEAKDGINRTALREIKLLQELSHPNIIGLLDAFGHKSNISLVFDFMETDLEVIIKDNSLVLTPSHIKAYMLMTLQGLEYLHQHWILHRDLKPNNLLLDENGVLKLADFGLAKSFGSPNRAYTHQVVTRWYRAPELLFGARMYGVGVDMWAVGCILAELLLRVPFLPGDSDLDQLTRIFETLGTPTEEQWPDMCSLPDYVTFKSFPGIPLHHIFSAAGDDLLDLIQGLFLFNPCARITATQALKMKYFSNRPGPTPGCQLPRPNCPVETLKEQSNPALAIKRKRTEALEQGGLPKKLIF
Chain of CDK7/cyclin H (P51946 whole entry partner): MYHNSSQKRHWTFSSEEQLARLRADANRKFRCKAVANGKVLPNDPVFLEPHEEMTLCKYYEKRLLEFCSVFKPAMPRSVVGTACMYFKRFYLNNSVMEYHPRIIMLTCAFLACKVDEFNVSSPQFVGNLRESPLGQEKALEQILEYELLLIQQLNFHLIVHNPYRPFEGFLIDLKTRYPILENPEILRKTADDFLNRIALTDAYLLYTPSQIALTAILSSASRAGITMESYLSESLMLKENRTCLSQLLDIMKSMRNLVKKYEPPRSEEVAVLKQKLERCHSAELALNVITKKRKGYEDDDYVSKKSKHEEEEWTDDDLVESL
Chain of CDK7/cyclin H (P51948 whole entry partner): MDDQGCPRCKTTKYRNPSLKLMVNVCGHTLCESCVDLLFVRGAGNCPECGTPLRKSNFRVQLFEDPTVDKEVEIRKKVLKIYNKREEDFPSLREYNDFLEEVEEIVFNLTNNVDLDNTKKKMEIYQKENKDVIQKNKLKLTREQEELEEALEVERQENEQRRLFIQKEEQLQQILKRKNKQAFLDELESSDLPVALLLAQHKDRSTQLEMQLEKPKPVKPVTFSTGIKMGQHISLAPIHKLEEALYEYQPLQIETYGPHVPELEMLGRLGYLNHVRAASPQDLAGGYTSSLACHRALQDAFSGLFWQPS
The conditions of data set [14]: cited from earlier work.

Chain of CDK9/cyclin K (P50750 whole entry): as the sequence (P50750 whole entry) above
Chain of CDK9/cyclin K (O75909 whole entry partner): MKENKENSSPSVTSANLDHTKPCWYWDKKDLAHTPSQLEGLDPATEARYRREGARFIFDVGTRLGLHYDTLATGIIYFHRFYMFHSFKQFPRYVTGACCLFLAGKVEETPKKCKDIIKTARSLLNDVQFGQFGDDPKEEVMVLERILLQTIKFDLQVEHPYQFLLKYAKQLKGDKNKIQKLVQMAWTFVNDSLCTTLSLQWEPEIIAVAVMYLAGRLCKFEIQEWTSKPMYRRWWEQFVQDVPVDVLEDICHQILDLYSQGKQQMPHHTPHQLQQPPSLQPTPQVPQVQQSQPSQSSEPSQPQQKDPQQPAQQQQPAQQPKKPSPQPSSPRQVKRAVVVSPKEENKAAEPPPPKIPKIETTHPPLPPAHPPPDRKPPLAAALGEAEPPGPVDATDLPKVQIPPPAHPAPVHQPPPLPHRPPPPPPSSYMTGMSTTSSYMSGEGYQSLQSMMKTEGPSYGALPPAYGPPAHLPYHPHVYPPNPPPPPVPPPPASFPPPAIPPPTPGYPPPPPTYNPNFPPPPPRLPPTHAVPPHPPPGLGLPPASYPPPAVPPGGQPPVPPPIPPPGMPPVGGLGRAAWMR
Chain of CDK9 (Homo sapiens, UniProt P50750) (P50750 whole entry): as the sequence (P50750 whole entry) above
Chain of CDK9 (Homo sapiens, UniProt P50750) (O60563 whole entry partner): as the sequence (O60563 whole entry partner) above

In the case of `O=c1[nH]cc(F)c(=O)[nH]1` [5′-fluorouracil], the “Effect on MM cell viability” value in [1] is “relatively insensitive”.

Regarding `[Cl-].[Li+]` [LiCl, lithium chloride], the “Effect on MM cell viability” value in [1] is given as “neither LiCl nor purvalanol A reduced MM cell viability; also recorded: relatively insensitive”.

For `O=C1NC(=NCc2cccs2)S/C1=C\c1ccc2ncccc2c1` [RO3306], in data set [1], the “Effect on MM cell viability” value is on record as “relatively insensitive”.

For the compound `Cl.NNc1c(C(N)=O)c2c(N)ncnc2n1C1OC(CO)C(O)C1O` (stereo not drawn) [SLM3 HCl], the “Toxicity by body condition scoring” value in data set [2] (single dose of 25 mg/kg) was “no overt toxicity”. Besides, the “Effect on the growth of MM tumors” value in data set [3] (25 mg/kg, weekly i.p.) was “no effect”.

With `NNc1c(C(N)=O)c2c(N)ncnc2n1[C@@H]1O[C@H](CO)[C@@H](O)[C@H]1O` [SLM3], the “Apoptosis (active caspase-3 positive cells)” value in data set [4] is listed as “negligible levels of apoptosis”. Moreover, the “Apoptotic marker cleaved caspase-3” value with RPMI-8226 cells (RPMI-8226, increasing concentrations) is “dose-dependent increase”. Further, the “Sensitivity of MM cells relative to other tumor types” value in data set [5] (MM cell lines and primary patient plasma cells vs other tumor types) lay in the range of 3 to 10 times. Besides, the IC50 in data set [5] (read-out: IC50, cell viability, 24 h, breast, colon, lung, hepatocellular, glioma and one of two pancreatic cancer cell lines) is greater than 2 µM. Also, in the data set with PKC [6], the “Activity against PKC in vitro” value is recorded as “modest activity”. Also, the “Activity on cell viability of primary plasma cells” value in [7] is “confirmed this activity”. Also, in data set [1], the “Effect on MM cell viability” value was “superior activity compared to other nucleoside analogs” and the “Concentrations that significantly reduced MM cell viability” value was “less than 250 nM”. Also, the IC50 in data set [1] (read-out: IC50, cell viability, MM cells) lay within 0.2 to 0.4 µM. For the same compound, on CDK9 [8], the “Activity against CDK9 in vitro” value was “modest activity”.

Take `N/C(=N\O)c1cn(C2OC(CO)C(O)C2O)c2ncnc(N)c12` (stereo not drawn) [SLM5]: the “Toxicity by body condition scoring” value in data set [2] (single dose of 5 mg/kg) is “no overt toxicity”. Besides, the “Tumor growth delay relative to vehicle-treated controls” value in data set [3] (weekly i.p.) was 7 days. Further, the “Concentrations that significantly reduced MM cell viability” value in data set [1] is listed as “less than 250 nM”.

As for `N/N=C(\N)c1cn(C2OC(CO)C(O)C2O)c2ncnc(N)c12` (stereo not drawn) [SLM6], the “Phorbol ester-induced PKC or ERK phosphorylation” value in the data set with PKC [9] is given as “no effect”. Besides, the IC50 on CDK4/cyclin D1 was greater than 10 µM; on CDK1/cyclin B it was less than 0.3 µM; on CDK9/cyclin T1, 0.133 µM; on CDK9/cyclin K, 0.28 µM; at CDK2/cyclin A, less than 0.3 µM; on CDK7/cyclin H it was greater than 10 µM. The “Phosphorylation of RNA polymerase II at Ser5” value in the data set with CDK7 is recorded as “no effect”. The “Size of MM tumors relative to vehicle-treated controls” value with RPMI-8226/NIH-3T3 tumors (0.5 mg/kg, weekly i.p.) was “significantly reduced the size of MM tumors”. For the same compound, in the data set on RPMI-8226/NIH-3T3 tumors (0.5 mg/kg, weekly i.p.), the “Time to evident anti-MM effects after first treatment” value is given as no more than 7 days. In the data set on RPMI-8226/NIH-3T3 tumors (repeated dosing, 0.5 mg/kg weekly i.p.), the “Mouse body weight or body condition scoring” value is reported as “no effect”. Also, the “Lowest concentration inhibiting phosphorylation of RNA polymerase II at Ser2” value in the data set on CDK9 [10] amounted to 250 nM. Besides, in the data set with CDK9 [10], the “Phosphorylation of CDK9 at Thr186” value is “inhibited phosphorylation of CDK9 at Thr186”. The “Toxicity by body condition scoring” value in [2] (single dose of 1 mg/kg) is on record as “no overt toxicity”. Moreover, the “Effects on normal hematopoiesis, complete blood count with differential” value in [11] was “no effects on normal hematopoiesis in vivo other than modest thrombocytopenia”. In data set [11], the “Systemic toxicity by serum biochemistry” value was “no signs of systemic toxicity”. In addition, the “Apoptotic markers in tumors (immunohistochemistry)” value in [3] (1 mg/kg i.p., 48 hours) was “regions of intense cleaved caspase-3 and cleaved caspase-8 immunostaining”. Also, the “Duration of sustained anti-tumor activity” value in data set [3] (1 mg/kg i.p., single dose on day 1) was 5 weeks. For the same compound, the “Sensitivity of MM cell lines and primary patient plasma cells to single agent” value in data set [12] is on record as “sensitive”. Moreover, in [1], the “Effect on MM cell viability” value is “able to reduce the viability of MM cells”. Further, in [1], the “Concentrations that significantly reduced MM cell viability” value is “less than 250 nM”. Besides, the “c-Myc and cyclin D1 mRNA transcripts (RT-PCR)” value in data set [13] (6 hours, RPMI-8226 and U266B1 cells) is “decreased c-Myc and cyclin D1 mRNA transcripts”. In addition, the “Oncogene protein expression (Western blot)” value in [13] (time course, U266B1, RPMI-8226, NCI-H929 cells) is “repressed the expression of cyclin D1 in U266B1 cells and c-Maf expression in RPMI-8226 cells; also recorded: repressed c-Myc protein levels in RPMI-8226 and NCI-H929 cells, and suppressed L-Myc expression in U266B1 cells”.

Regarding `N=C(N)c1cn(C2OC(CO)C(O)C2O)c2ncnc(N)c12` (stereo not drawn) [SLM7], in [2] (single dose of 5 mg/kg), the “Toxicity by body condition scoring” value is listed as “no overt toxicity”. The “Tumor growth delay relative to vehicle-treated controls” value in [3] (weekly i.p.) was determined as 7 days. For the same compound, the “Concentrations that significantly reduced MM cell viability” value in [1] is given as “less than 250 nM”.

`O=C1Cc2c([nH]c3ccc([N+](=O)[O-])cc23)-c2ccccc2N1` [alsterpaullone]: the “Effect on MM cell viability” value in data set [1] is “micromolar concentrations of alsterpaullone) were able to reduce the viability of MM cells”.

Turning to `CC(C)C[C@H](NC(=O)[C@H](Cc1ccccc1)NC(=O)c1cnccn1)B(O)O` [bortezomib, reference compound], the “Sensitivity of MM cell lines and primary patient plasma cells to single agent” value in data set [12] is recorded as “sensitive”.

For the compound `Nc1nc(Cl)nc2c1ncn2[C@H]1C[C@H](O)[C@@H](CO)O1` [cladribine], the “Effect on MM cell viability” value in data set [1] is given as “relatively insensitive”.

As to `CN1CC[C@H](c2c(O)cc(O)c3c(=O)cc(-c4ccccc4Cl)oc23)[C@H](O)C1` [flavopiridol, reference compound], in the data set on RPMI-8226/NIH-3T3 tumors (5.0 mg/kg, weekly i.p.), the “Anti-MM activity in vivo” value was “no anti-MM activity”. The “Effect on MM cell viability” value in data set [1] was “able to reduce the viability of MM cells”.

As to `Nc1ccn([C@@H]2O[C@H](CO)[C@@H](O)C2(F)F)c(=O)n1` [gemcitabine], the “Effect on MM cell viability” value in [1] was “relatively insensitive”.

On to `CC(C)[C@H](CO)Nc1nc(Nc2cccc(Cl)c2)c2ncn(C(C)C)c2n1` [purvalanol A], for which, in data set [1], the “Effect on MM cell viability” value was “neither LiCl nor purvalanol A reduced MM cell viability; also recorded: relatively insensitive”.

With `CC[C@H](CO)Nc1nc(NCc2ccccc2)c2ncn(C(C)C)c2n1` [roscovitine], in data set [1], the “Effect on MM cell viability” value is recorded as “relatively insensitive”.

In the case of `NC(=O)c1cn([C@@H]2O[C@H](CO)[C@@H](O)[C@H]2O)c2ncnc(N)c12` [sangivamycin, reference compound], in the data set with PKC [9], the “Phorbol ester-induced PKC or ERK phosphorylation” value is given as “significantly reduced phosphorylation of both kinases”. Moreover, the “MM cell apoptosis (cleaved caspase-3 positive cells)” value with RPMI-8226 cells (RPMI-8226, 500 nM) is listed as 60-80%. Besides, in data set [14], the “Safety in humans, phase I trial” value was “demonstrated the safety of this compound in humans”. Further, the “Activity against PKC” value in the data set with PKC [6] is given as “known to inhibit PKC”. Moreover, in [1], the “Concentrations that significantly reduced MM cell viability” value is “less than 250 nM”.
